Laboratory results reported in ChEMBL document CHEMBL1142303, “Imidazo[2,1-b]thiazole system: a scaffold endowing dihydropyridines with selective cardiodepressant activity” (J Med Chem, 2008).
The source made the active and inactive calls. No cut-off for these calls is given here.

Experiments:
Cavia porcellus [1] = species: Cavia porcellus; assay: Chronotropic activity at L type calcium channel in guinea pig right atrium assessed as decrease in spontaneous beating at 100 uM relative to control; type: tissue-based; design: scale not given: the % may be the effect or the level left; conditions: Cardiac atrium
Cavia porcellus [2] = species: Cavia porcellus; assay: Inotropic activity at L type calcium channel in guinea pig left atrium assessed as decrease in tension at 1 uM relative to control; type: tissue-based; design: scale not given: the % may be the effect or the level left; conditions: Cardiac atrium
Cavia porcellus [3] = species: Cavia porcellus; assay: Chronotropic activity at L type calcium channel in guinea pig right atrium assessed as decrease in spontaneous beating; type: tissue-based; conditions: Cardiac atrium
Procedure, shortened: (§1)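 Guinea-pig atria: left atrium driven at 1 Hz for inotropy, spontaneously beating right atrium for chronotropy. Increasing cumulative doses, readout is percent decrease. EC50 (inotropic) and EC30 (chronotropic) by Litchfield–Wilcoxon probit analysis on log concentration–response curves, n = 6–7. Not calculated when the maximum effect was below 50%.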

Cavia porcellus [4] = species: Cavia porcellus; assay: Activity at L type calcium channel in K+ depolarized guinea pig aortic strip assessed as inhibition of calcium induced contraction at 100 uM; type: tissue-based; design: scale not given: the % may be the effect or the level left; conditions: Aorta
Procedure, shortened: (§2)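 Guinea-pig aortic strips depolarized with 80 mM K+. Drugs added cumulatively. Readout is percent inhibition of calcium-induced contraction, n = 5–6. Control versus treated values tested at each concentration by Student's t-test, P < 0.05.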

Cavia porcellus [5] = species: Cavia porcellus; assay: Chronotropic activity at L type calcium channel in guinea pig right atrium assessed as decrease in spontaneous beating at 10 uM relative to control; type: tissue-based; design: scale not given: the % may be the effect or the level left; conditions: Cardiac atrium
Cavia porcellus [6] = species: Cavia porcellus; assay: Activity at L type calcium channel in K+ depolarized guinea pig longitudinal smooth muscle assessed as inhibition of calcium induced contraction at 10 uM; design: scale not given: the % may be the effect or the level left
[7] = Inotropic activity at L type calcium channel in guinea pig left atrium assessed as decrease in tension; type: tissue-based; conditions: Cavia porcellus, Cardiac atrium; procedure, shortened: as §1
[8] = Activity at L type calcium channel in K+ depolarized guinea pig longitudinal smooth muscle assessed as inhibition of calcium induced contraction; design: species or system Cavia porcellus
Cavia porcellus [9] = species: Cavia porcellus; assay: Chronotropic activity at L type calcium channel in guinea pig right atrium assessed as decrease in spontaneous beating at 50 uM relative to control; type: tissue-based; design: scale not given: the % may be the effect or the level left; conditions: Cardiac atrium
Cavia porcellus [10] = species: Cavia porcellus; assay: Activity at L type calcium channel in K+ depolarized guinea pig aortic strip assessed as inhibition of calcium induced contraction at 50 uM; type: tissue-based; design: scale not given: the % may be the effect or the level left; conditions: Aorta; procedure, shortened: as §2
Cavia porcellus [11] = species: Cavia porcellus; assay: Inotropic activity at L type calcium channel in guinea pig left atrium assessed as decrease in tension at 100 uM relative to control; type: tissue-based; design: scale not given: the % may be the effect or the level left; conditions: Cardiac atrium
Cavia porcellus [12] = species: Cavia porcellus; assay: Activity at L type calcium channel in K+ depolarized guinea pig aortic strip assessed as inhibition of calcium induced contraction at 10 uM; type: tissue-based; design: scale not given: the % may be the effect or the level left; conditions: Aorta; procedure, shortened: as §2
Cavia porcellus [13] = species: Cavia porcellus; assay: Inotropic activity at L type calcium channel in guinea pig left atrium assessed as decrease in tension at 5 uM relative to control; type: tissue-based; design: scale not given: the % may be the effect or the level left; conditions: Cardiac atrium
Cavia porcellus [14] = species: Cavia porcellus; assay: Chronotropic activity at L type calcium channel in guinea pig right atrium assessed as decrease in spontaneous beating at 5 uM relative to control; type: tissue-based; design: scale not given: the % may be the effect or the level left; conditions: Cardiac atrium
Cavia porcellus [15] = species: Cavia porcellus; assay: Inotropic activity at L type calcium channel in guinea pig left atrium assessed as decrease in tension at 50 uM relative to control; type: tissue-based; design: scale not given: the % may be the effect or the level left; conditions: Cardiac atrium
Cavia porcellus [16] = species: Cavia porcellus; assay: Inotropic activity at L type calcium channel in guinea pig left atrium assessed as decrease in tension at 10 uM relative to control; type: tissue-based; design: scale not given: the % may be the effect or the level left; conditions: Cardiac atrium
Cavia porcellus [17] = species: Cavia porcellus; assay: Activity at L type calcium channel in K+ depolarized guinea pig longitudinal smooth muscle assessed as inhibition of calcium induced contraction at 100 uM; design: scale not given: the % may be the effect or the level left
Cavia porcellus [18] = species: Cavia porcellus; assay: Inotropic activity at L type calcium channel in guinea pig left atrium assessed as decrease in tension at 0.5 uM relative to control; type: tissue-based; design: scale not given: the % may be the effect or the level left; conditions: Cardiac atrium
Cavia porcellus [19] = species: Cavia porcellus; assay: Activity at L type calcium channel in K+ depolarized guinea pig longitudinal smooth muscle assessed as inhibition of calcium induced contraction at 1 uM; design: scale not given: the % may be the effect or the level left
[20] = Displacement of (+)-[5-methyl-3H][…] from L type calcium channel in guinea pig heart ventricles; design: species or system Cavia porcellus
Procedure, shortened: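 Guinea-pig ventricular membranes incubated with 0.5 nM (+)-[5-methyl-3H]PN200-110 and test compounds at 0.1–50 µM in a competitive radioligand assay. Ki and IC50 reported as mean ± S.E.M. Student's t-test, significance P < 0.001.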

HEK293 = assay: Displacement of (+)-[5-methyl-3H][…] from L type calcium channel Cav1.2b in rabbit expressed in HEK293 cells; type: cell-based; conditions: Oryctolagus cuniculus
Procedure, shortened: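 Intact HEK-293 cells transfected with rabbit Cav1.2a (α1C-a) or Cav1.2b (α1C-b) plasmid, labelled with (+)-[5-methyl-3H]PN200-110. Nonspecific binding about 10–20% of total. IC50 is mean ± S.E.M. of three independent experiments.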

Cavia porcellus [21] = species: Cavia porcellus; assay: Activity at L type calcium channel in K+ depolarized guinea pig longitudinal smooth muscle assessed as inhibition of calcium induced contraction at 0.1 uM; design: scale not given: the % may be the effect or the level left
Cavia porcellus [22] = species: Cavia porcellus; assay: Activity at L type calcium channel in K+ depolarized guinea pig longitudinal smooth muscle assessed as inhibition of calcium induced contraction at 5 uM; design: scale not given: the % may be the effect or the level left

Structure (SMILES) | EC30 (Cavia porcellus [3]) [nM] | Activity (Cavia porcellus [4]) [%] | Activity (Cavia porcellus [5]) [%] | EC50 [7] [nM] | IC50 [8] [nM] | Activity (Cavia porcellus [10]) [%] | Activity (Cavia porcellus [15]) [%] | other results
COC(=O)C1=C(C)NC(C)=C(C(=O)OC)C1c1c(-c2c(OC)ccc(OC)c2[N+](=O)[O-])nc2sc(Cl)cn12 | 11200 | 32 |  |  |  |  |  | Activity (Cavia porcellus [1]): 64%; Activity (Cavia porcellus [2]): 42%
COC(=O)C1=C(C)NC(C)=C(C(=O)OC)C1c1c(-c2ccccc2C(F)(F)F)nc2sccn12 |  | 24 | 25 | 93 | 1660 |  |  | Activity (Cavia porcellus [2]): 56%; Activity (Cavia porcellus [6]): 92%
COC(=O)C1=C(C)NC(C)=C(C(=O)OC)C1c1c(-c2ccc(OC)c(OC)c2)nc2sccn12 | 1440 |  |  | 2640 |  | 15 |  | Activity (Cavia porcellus [9]): 80%; Activity (Cavia porcellus [11]): 61%
COC(=O)C1=C(C)NC(C)=C(C(=O)OC)C1c1c(-c2ccccc2)nc2sc(Cl)cn12 | 2140 |  | 87 | 1960 |  | 22 |  | Activity (Cavia porcellus [11]): 58%
COC(=O)C1=C(C)NC(C)=C(C(=O)OC)C1c1c(Cl)nc2sc(C)c(C)n12 |  |  |  | 81 |  |  |  | Activity (Cavia porcellus [12]): 29%; Activity (Cavia porcellus [13]): 73%; Activity (Cavia porcellus [14]): 29%
COC(=O)C1=C(C)NC(C)=C(C(=O)OC)C1c1c(C)nc2sc(Cl)cn12 |  |  | 30 | 130 |  | 24 | 63 | 
CCc1cn2c(C3C(C(=O)OC)=C(C)NC(C)=C3C(=O)OC)c(-c3cc(OC)ccc3OC)nc2s1 | 730 |  | 92 | 2240 |  | 29 | 72 | 
COC(=O)C1=C(C)NC(C)=C(C(=O)OC)C1c1c(-c2cccc(C(F)(F)F)c2)nc2sccn12 | 1900 |  | 78 | 310 |  | 27 | 89 | 
COC(=O)C1=C(C)NC(C)=C(C(=O)OC)C1c1c(-c2c(OC)ccc(OC)c2[N+](=O)[O-])nc2sccn12 |  | 17 |  | 360 | 11000 |  |  | Activity (Cavia porcellus [1]): 12%; Activity (Cavia porcellus [16]): 71%; Activity (Cavia porcellus [17]): 86%
COC(=O)C1=C(C)NC(C)=C(C(=O)OC)C1c1c(-c2c(OC)ccc(OC)c2[N+](=O)[O-])nc2sc(C)cn12 |  | 27 |  | 93 |  |  |  | Activity (Cavia porcellus [1]): 47%; Activity (Cavia porcellus [13]): 71%
COC(=O)C1=C(C)NC(C)=C(C(=O)OC)C1c1c(C(F)(F)F)nc2sc(C)cn12 |  |  | 36 |  |  | 28 |  | Activity (Cavia porcellus [2]): 46%
COC(=O)C1=C(C)NC(C)=C(C(=O)OC)C1c1c(C)nc2sc(C)cn12 |  | 33 |  |  |  |  |  | Activity (Cavia porcellus [9]): 38%; Activity (Cavia porcellus [18]): 43%
COC(=O)C1=C(C)NC(C)=C(C(=O)OC)C1c1c(-c2cc(OC)ccc2OC)nc2sc(C)cn12 | 1360 | 15 | 58 | 1430 |  |  | 78 | 
COC(=O)C1=C(C)NC(C)=C(C(=O)OC)C1c1c(-c2cc(OC)c([N+](=O)[O-])cc2OC)nc2sccn12 | 3970 |  | 67 | 54 | 2560 | 35 |  | Activity (Cavia porcellus [6]): 97%; Activity (Cavia porcellus [13]): 54%
CCCc1cn2c(C3C(C(=O)OC)=C(C)NC(C)=C3C(=O)OC)c(-c3c(OC)ccc(OC)c3[N+](=O)[O-])nc2s1 |  | 5 |  | 39 | 12800 |  | 55 | Activity (Cavia porcellus [14]): 25%; Activity (Cavia porcellus [17]): 89%
COC(=O)C1=C(C)NC(C)=C(C(=O)OC)C1c1c(-c2cc(OC)c([N+](=O)[O-])cc2OC)nc2sc(C)cn12 | 2110 | 32 | 87 | 26 | 240 |  |  | Activity (Cavia porcellus [19]): 94%; Activity (Cavia porcellus [13]): 75%; Log Ki [20]: < -5; Activity (HEK293): inactive
COC(=O)C1=C(C)NC(C)=C(C(=O)OC)C1c1c(Cl)nc2scc(C)n12 |  |  | 39 | 103 |  | 47 |  | Activity (Cavia porcellus [2]): 79%
COC(=O)C1=C(C)NC(C)=C(C(=O)OC)C1c1c(-c2cc(OC)c([N+](=O)[O-])cc2OC)nc2sc(Cl)cn12 | 310 |  |  | 360 |  |  |  | Activity (Cavia porcellus [12]): 19%; Activity (Cavia porcellus [16]): 58%; Activity (Cavia porcellus [14]): 90%
COC(=O)C1=C(C)NC(C)=C(C(=O)OC)C1c1c(-c2ccccc2)nc2sc(C)c(C)n12 | 330 | 12 |  | 590 |  |  |  | Activity (Cavia porcellus [14]): 94%; Activity (Cavia porcellus [11]): 76%
COC(=O)C1=C(C)NC(C)=C(C(=O)OC)C1c1c(-c2cccc(OC(F)(F)F)c2)nc2sccn12 | 1180 | 26 |  | 830 |  |  | 86 | Activity (Cavia porcellus [14]): 69%
COC(=O)C1=C(C)NC(C)=C(C(=O)OC)C1c1c(-c2cccc(OC)c2)nc2sccn12 | 550 |  |  | 1900 | 83 |  |  | Activity (Cavia porcellus [21]): 51%; Activity (Cavia porcellus [12]): 48%; Activity (Cavia porcellus [14]): 94%; Activity (Cavia porcellus [11]): 90%
COC(=O)C1=C(C)NC(C)=C(C(=O)OC)C1c1c(-c2cc(OC)ccc2OC)nc2sccn12 |  | 24 | 31 | 440 | 12400 |  | 92 | Activity (Cavia porcellus [6]): 51%
COC(=O)C1=C(C)NC(C)=C(C(=O)OC)C1c1c(-c2ccccc2)nc2scc(C)n12 | 640 |  |  | 830 |  | 30 |  | Activity (Cavia porcellus [14]): 88%; Activity (Cavia porcellus [11]): 59%
COC(=O)C1=C(C)NC(C)=C(C(=O)OC)C1c1c(-c2ccccc2OC)nc2sccn12 | 1990 | 28 |  | 1970 |  |  |  | Activity (Cavia porcellus [1]): 95%; Activity (Cavia porcellus [11]): 54%
COC(=O)C1=C(C)NC(C)=C(C(=O)OC)C1c1c(-c2ccccc2OC(F)(F)F)nc2sccn12 |  | 47 | 47 | 75 | 1950 |  |  | Activity (Cavia porcellus [22]): 81%; Activity (Cavia porcellus [13]): 67%; Log Ki [20]: -6.8
COC(=O)C1=C(C)NC(C)=C(C(=O)OC)C1c1c(-c2ccc(OC)cc2OC)nc2sccn12 | 5880 | 42 | 55 | 1240 |  |  | 71 | 
COC(=O)C1=C(C)NC(C)=C(C(=O)OC)C1c1c(-c2cc(OC)ccc2OC)nc2sc(Cl)cn12 | 360 | 11 |  | 900 |  |  |  | Activity (Cavia porcellus [1]): 84%; Activity (Cavia porcellus [11]): 55%
COC(=O)C1=C(C)NC(C)=C(C(=O)OC)C1c1c(Cl)nc2sc(Cl)cn12 |  |  | 37 | 180 |  | 34 | 77 | 
COC(=O)C1=C(C)NC(C)=C(C(=O)OC)C1c1c(-c2cc(OC)c(OC)cc2[N+](=O)[O-])nc2sccn12 | 6970 | 35 |  | 1340 |  |  | 91 | Activity (Cavia porcellus [9]): 90%
COC(=O)C1=C(C)NC(C)=C(C(=O)OC)C1c1c(-c2cc(OC)c(OC)c(OC)c2)nc2sccn12 |  | 44 |  |  | 550 |  |  | Activity (Cavia porcellus [2]): 42%; Activity (Cavia porcellus [19]): 64%; Activity (Cavia porcellus [14]): 25%
